# Bioassay records as filed in PubChem BioAssay.
# Rows were chosen to be rich in hits. Some 2.2% of all compounds tested hit in one or more screens of this group.
# E-sel inducer – induces E-selectin expression in human endothelial cells; P16581; HUVEC E-selectin immunofluorescence imaging; normalized: neutral wells 0, TNF-alpha wells 100; activation, % at 7.58 µM; hit rate 0.37% among 260,000; AID 686992;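 active means mean E-selectin-positive cell signal at least 10% of the positive control, reached in at least 60% of replicates, without over 20% cell loss; inconclusive means no rule given, readout overlaps actives, possibly toxicity-flagged; inactive means the rest, including those meeting only one limit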
# Target sequence (P16581 whole entry, looked up): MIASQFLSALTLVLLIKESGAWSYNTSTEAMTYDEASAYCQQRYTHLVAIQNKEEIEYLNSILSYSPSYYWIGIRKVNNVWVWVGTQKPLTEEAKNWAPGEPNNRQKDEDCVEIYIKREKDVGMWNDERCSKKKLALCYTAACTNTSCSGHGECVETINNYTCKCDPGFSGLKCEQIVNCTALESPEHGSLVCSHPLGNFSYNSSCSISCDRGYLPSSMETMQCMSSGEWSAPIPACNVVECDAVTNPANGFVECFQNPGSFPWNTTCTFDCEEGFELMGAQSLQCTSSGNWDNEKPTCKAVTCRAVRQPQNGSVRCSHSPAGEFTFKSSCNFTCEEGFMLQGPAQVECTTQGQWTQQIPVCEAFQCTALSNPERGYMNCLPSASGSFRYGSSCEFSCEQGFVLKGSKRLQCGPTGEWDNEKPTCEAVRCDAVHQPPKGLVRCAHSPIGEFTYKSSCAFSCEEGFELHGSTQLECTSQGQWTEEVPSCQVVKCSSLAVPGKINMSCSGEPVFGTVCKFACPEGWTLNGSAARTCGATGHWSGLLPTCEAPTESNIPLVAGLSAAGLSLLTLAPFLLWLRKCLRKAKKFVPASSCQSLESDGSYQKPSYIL
#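 Assay system: HUVEC, human umbilical vein endothelial cells / Amount: 3,000 HUVEC/well / Controls: TNF-alpha positive control, DMSO neutral control / Compound dosing: single concentration / Medium: EGM-2 over gelatin coat / Evaluation: percent E-selectin-positive cells / Signal: immunofluorescence imaging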
# DENV2 CPE rescue – protects cells from dengue virus 2 cytopathic effect; DENV2-infected cells, cytopathic effect rescue, plate reader; CPE inhibition, % at 9.99 µM; hit rate 1.7% among 350,000; in the data active means CPE inhibition above about 20%, passing the limit was not always enough; inconclusive means no clear call, values can overlap the other calls; tested in BHK-21 cells
# Statin myotox sup – suppressors of simvastatin-induced myotoxicity in C2C12 myotubes; ATP luminescence, 48 h; scaled: DMSO 0, geranylgeraniol control 100; rescue of ATP level, % at 7.49 µM; hit rate 0.78% among 330,000; AID 602340;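 active means mean ATP rescue above about 67%, or every replicate alone reaching that limit, limit read from the data, passing the limit was not always enough; inconclusive means no clear call, values can overlap the other calls; inactive means mean under the limit and some replicate under it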;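 further: myotubes were challenged with 10 µM simvastatin during compound exposure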
# A number is an active result; n = inactive; u = inconclusive; x = no result given.
SMILES,E-sel inducer,DENV2 CPE rescue,Statin myotox sup
CN(C)CC(=O)N1CC2(C1)[C@H](c1ccccc1)[C@H](CO)N2S(C)(=O)=O,n,n,x
CCCC#Cc1cnc2c(c1)C(=O)N([C@@H](C)CO)C[C@H](C)[C@H](CN(C)S(=O)(=O)c1cn(C)cn1)O2,n,x,n
COCC(=O)N(C)C[C@H]1Oc2cc(C#CC3CCCC3)ccc2S(=O)(=O)N([C@@H](C)CO)C[C@H]1C,n,x,n
O=C(C[C@@H]1CC[C@H]2[C@@H](COC[C@@H](O)CN2C(=O)c2cc(Cl)cc(Cl)c2)O1)N1CCc2ccccc2C1,n,n,n
COCC#Cc1ccc([C@H]2[C@@H](CO)N3CCCCN(S(=O)(=O)c4cccc(OC)c4)C[C@H]23)cc1,n,x,x
C[C@@H]1CN([C@H](C)CO)C(=O)c2cccc(NC(=O)CCCCCC(=O)Nc3ccccc3N)c2O[C@@H]1CN(C)Cc1ccc(-c2ccccc2)cc1,n,36.5,x
CCOC(=O)C[C@H]1c2cc(F)ccc2S(=O)(=O)N1c1ccccc1,n,n,n
CC(C)NC(=O)CC(=O)N/N=C\c1ccccc1C(=O)O,x,n,x
Cc1cccc2cc(COC(=O)c3cccnc3)c(=O)[nH]c12,x,x,102
C[C@H](CO)N1C[C@H](C)[C@H](CN(C)S(=O)(=O)c2ccc(F)cc2)OCCCC[C@H](C)Oc2ccc(NS(C)(=O)=O)cc2C1=O,n,n,105
C(=N\c1nccs1)/Nc1nccs1,x,x,98.1
O=C(c1cccc(F)c1)N1CCCCN2[C@@H](CO)[C@@H](c3ccc(C#CC4(O)CCCC4)cc3)[C@@H]2C1,n,n,n
O=C(C[C@H]1C[C@@H]2c3cc(NC(=O)Cc4ccncc4)ccc3O[C@@H]2[C@H](CO)O1)NCc1cccnc1,n,n,n
CNC[C@@H]1OCCCC[C@H](C)Oc2ccc(NS(=O)(=O)c3ccc(Cl)cc3)cc2C(=O)N([C@H](C)CO)C[C@@H]1C,n,n,n
COc1ccccc1NC(=O)N1CC[C@H]2[C@@H]1c1cc(C#Cc3ccc(F)cc3)ccc1N(C)[C@H]2CO,n,34,n
C/C=C/c1ccc([C@H]2[C@@H](CN(C)C(=O)CC)N(C(=O)NC(C)C)[C@H]2CO)cc1,n,27.2,n
CCN(CC)C(=O)CSc1nc2c(sc(=S)n2-c2ccccc2OC)c(=O)n1-c1ccccc1,n,n,n
CC(C)C#Cc1ccc2c(c1)O[C@@H](CN(C)CC1CCOCC1)[C@@H](C)CN([C@@H](C)CO)S2(=O)=O,n,n,n
C[C@@H]1CN([C@H](C)CO)C(=O)Cc2cc(NS(C)(=O)=O)ccc2O[C@H]1CN(C)CC1CCCCC1,n,x,n
COc1ccc(NC(=O)CCCn2c(=S)[nH]c3ccccc3c2=O)cc1,90,n,n
COC(=O)[C@]12CCCCC=C1N(Cc1cccc3ccccc13)C(=O)[C@H](CC(=O)NCC13CC4CC(CC(C4)C1)C3)C2,n,47.5,x
Cc1ccccc1-c1cnc(C(O)c2cccc(C)c2C)[nH]1 (centres undefined),n,20.6,n
COc1ccc(/C(N)=N/OC(=O)c2ccco2)cc1OC,x,n,x
CCOC(=O)C1(Cc2cccc(OC)c2)CCCN(Cc2cc(C(C)C)n[nH]2)C1 (centres undefined),28,n,n
CC(C)NC(=O)Nc1cccc2c1O[C@H](CN(C)Cc1ccc(-c3ccccc3)cc1)[C@H](C)CN([C@H](C)CO)C2=O,n,n,n
SMILES,E-sel inducer,DENV2 CPE rescue,Statin myotox sup
COc1ccccc1S(=O)(=O)N[C@H]1C=C[C@@H](CC(=O)NCc2cc(F)cc(F)c2)O[C@@H]1CO,n,n,n
CC(C)CC#Cc1ccc2c(c1)O[C@H](CN(C)C(=O)c1cccc(F)c1)[C@@H](C)CN([C@@H](C)CO)S2(=O)=O,n,24,n
COCC#Cc1ccc2c(c1)O[C@@H](CN(C)Cc1ccncc1)[C@@H](C)CN([C@@H](C)CO)S2(=O)=O,n,22.1,n
CCOC(=O)C1(Cc2cccc(OC)c2)CCN(Cc2ccccc2)CC1,33,n,n
C[C@@H]1CN([C@H](C)CO)C(=O)c2cc(NC(=O)Nc3ccc(C(F)(F)F)cc3)ccc2O[C@@H]1CN(C)S(=O)(=O)c1cn(C)cn1,x,n,n
Cc1cnnc2c1-c1no[n+]([O-])c1CC2,x,x,n
CN(C)C(=O)c1ccc(-c2ccc3c(c2)[C@@H]2[C@@H](CCN2C(=O)c2ccccn2)[C@@H](CO)N3C)cc1,n,n,n
